Source: ChEMBL document CHEMBL5154895, “Mechanistic Studies and In Vivo Efficacy of an Oxadiazole-Containing Antibiotic” (J Med Chem, 2022)
Values after ≈ are worked out from the molar mass of the structure shown. Active and inactive are the calls of the source. The calls are words filed in the database; no cut-off is given here.

What was measured:
Format in all cases: functional
[1] = tested on: Staphylococcus aureus; test: Upregulation of thiol reductase thioredoxin expression in Staphylococcus aureus measured after 2 hrs by LC-MS/MS analysis
Outline: (§1)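 S. aureus ATCC 25923 at OD600 0.6 exposed to compound or DMSO control for 2 h at 37°C, normalized to OD600 1.1 and PBS-washed. Cells were pressure-cycling lysed in 100 mM ammonium bicarbonate, and 50 μg protein was acetone-precipitated, reduced and alkylated, then Trypsin/Lys-C digested and C18-desalted. About 1 μg peptides went to LC-MS/MS. Label-free quantitation kept proteins present in all 3 samples, filtered at p <0.05.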

[2] = tested on: Staphylococcus aureus; test: Downregulation of LukD protein expression in Staphylococcus aureus assessed as log2 of fold change in protein level measured after 2 hrs by LC-MS/MS analysis relative to control
Outline: (§2)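 S. aureus ATCC 25923 at OD600 0.6 was treated with compound or DMSO for 2 h at 37 °C, normalised to OD600 1.1, and washed in PBS. Cells were pressure-lysed in 100 mM ammonium bicarbonate, then acetone-precipitated, reduced with DTT, alkylated with iodoacetamide, and digested with trypsin/Lys-C. Peptides were desalted and run on LC-MS/MS. Label-free quantitation used proteins present in all 3 samples, filtered at p<0.05 against DMSO.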

[3] = tested on: Staphylococcus aureus; test: Downregulation of Als protein expression in Staphylococcus aureus assessed as log2 of fold change in protein level measured after 2 hrs by LC-MS/MS analysis relative to control; outline: as §2
[4] = tested on: Staphylococcus aureus; test: Upregulation of siderophore biosynthesis protein SbnA expression in Staphylococcus aureus measured after 2 hrs by LC-MS/MS analysis; outline: as §1
[5] = tested on: Staphylococcus aureus; test: Antibacterial activity against vancomycin-resistant Staphylococcus aureus 12 assessed as inhibition of bacterial growth incubated for 18 to 20 hrs by broth microdilution method; conditions: time 18-20 hrs
Outline: (§3)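 Broth microdilution per CLSI. Inoculum was set to 0.5 McFarland and diluted in CAMHB to about 5×10^5 CFU/mL. Serial dilutions of agent were incubated aerobically at 37 °C for 18–20 h. MIC was read visually as the lowest concentration with complete growth inhibition.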

[6] = tested on: Staphylococcus aureus; test: Downregulation of holo-ACP synthase protein expression in Staphylococcus aureus measured after 2 hrs by LC-MS/MS analysis; outline: as §2
[7] = tested on: Staphylococcus aureus; test: Upregulation of L-serine dehydratase, iron-sulfurdependent subunit alpha expression in Staphylococcus aureus measured after 2 hrs by LC-MS/MS analysis; outline: as §1
[8] = tested on: Staphylococcus aureus; test: Downregulation of GloB protein expression in Staphylococcus aureus assessed as log2 of fold change in protein level measured after 2 hrs by LC-MS/MS analysis relative to control; outline: as §2
[9] = tested on: Staphylococcus aureus; test: Downregulation of PgsA gene expression in Staphylococcus aureus ATCC 25923 assessed as reduction in […] at 0.25 ug/ml incubated for 2 hrs by RT-PCR analysis; conditions: dose 0.25 µg/ml
Outline: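 S. aureus ATCC 25923 at OD600 0.6 was treated in triplicate with 0.25 μg/mL compound or DMSO for 2 h at 37 °C and pelleted. Total RNA was analysed by real-time RT-PCR with pgsA primers, normalised to 16S rRNA. Significance was tested by Student's t-test.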

[10] = tested on: Staphylococcus aureus; test: Upregulation of IsdI protein expression in Staphylococcus aureus assessed as log2 of fold change in protein level measured after 2 hrs by LC-MS/MS analysis relative to control; outline: as §1
[11] = tested on: Staphylococcus aureus; test: Upregulation of MecA protein expression in Staphylococcus aureus assessed as log2 of fold change in protein level measured after 2 hrs by LC-MS/MS analysis relative to control; outline: as §1
[12] = tested on: Staphylococcus aureus; test: Antibacterial activity against methicillin-resistant Staphylococcus aureus NRS 386 assessed as inhibition of bacterial growth incubated for 18 to 20 hrs by broth microdilution method; conditions: time 18-20 hrs; outline: as §3
[13] = tested on: Staphylococcus aureus; test: Downregulation of DNA recombination protein RecF expression in Staphylococcus aureus measured after 2 hrs by LC-MS/MS analysis; outline: as §2
[14] = tested on: Staphylococcus aureus; test: Downregulation of uroporphyrinogen-III C-methyltransferase protein expression in Staphylococcus aureus measured after 2 hrs by LC-MS/MS analysis; outline: as §1
[15] = tested on: Streptococcus pneumoniae; test: Antibacterial activity against […] ATCC 700677 assessed as inhibition of bacterial growth incubated for 18 to 20 hrs by broth microdilution method; conditions: time 18-20 hrs
Outline: (§4)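 Broth microdilution per CLSI. S. pneumoniae was diluted to about 5×10^5 CFU/mL in TSB and incubated with serial dilutions of agent at 37 °C for 18–20 h under 5% CO2. MIC was read visually as the lowest concentration completely inhibiting growth.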

[16] = tested on: Staphylococcus aureus; test: Downregulation of carboxylesterase protein expression in Staphylococcus aureus measured after 2 hrs by LC-MS/MS analysis; outline: as §2
[17] = tested on: Staphylococcus aureus; test: Downregulation of LipA protein expression in Staphylococcus aureus assessed as log2 of fold change in protein level measured after 2 hrs by LC-MS/MS analysis relative to control; outline: as §2
[18] = tested on: Staphylococcus aureus; test: Upregulation of DefA protein expression in Staphylococcus aureus assessed as log2 of fold change in protein level measured after 2 hrs by LC-MS/MS analysis relative to control; outline: as §1
[19] = tested on: Streptococcus pneumoniae; test: Antibacterial activity against cephalosporin-resistant Streptococcus pneumoniae ATCC 51916 assessed as inhibition of bacterial growth incubated for 18 to 20 hrs by broth microdilution method; conditions: time 18-20 hrs; outline: as §4
[20] = tested on: Staphylococcus aureus; test: Downregulation of aureolysin protein expression in Staphylococcus aureus measured after 2 hrs by LC-MS/MS analysis; outline: as §2
[21] = tested on: Staphylococcus aureus; test: Antibacterial activity against Staphylococcus aureus MRSA ATCC 33592 assessed as inhibition of bacterial growth incubated for 18 to 20 hrs by broth microdilution method; conditions: time 18-20 hrs
Outline: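 Broth microdilution per CLSI. Inoculum at 0.5 McFarland, diluted in cation-adjusted Mueller Hinton broth to about 5 × 10^5 CFU/mL. Serial compound dilutions incubated aerobically at 37° C for 18–20 hours. MIC taken as the lowest concentration completely inhibiting visible growth.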

[22] = tested on: Staphylococcus aureus; test: Downregulation of IlvA protein expression in Staphylococcus aureus assessed as log2 of fold change in protein level measured after 2 hrs by LC-MS/MS analysis relative to control; outline: as §2
[23] = tested on: Staphylococcus aureus; test: Antibacterial activity against methicillin-resistant Staphylococcus aureus NRS123 assessed as inhibition of bacterial growth incubated for 18 to 20 hrs by broth microdilution method; conditions: time 18-20 hrs; outline: as §3
[24] = tested on: Staphylococcus aureus; test: Downregulation of SdrD protein expression in Staphylococcus aureus assessed as log2 of fold change in protein level measured after 2 hrs by LC-MS/MS analysis relative to control; outline: as §2
[25] = tested on: Staphylococcus aureus; test: Downregulation of LukS-PV protein expression in Staphylococcus aureus assessed as log2 of fold change in protein level measured after 2 hrs by LC-MS/MS analysis relative to control; outline: as §2
[26] = tested on: Staphylococcus aureus; test: Downregulation of Nuc protein expression in Staphylococcus aureus assessed as log2 of fold change in protein level measured after 2 hrs by LC-MS/MS analysis relative to control; outline: as §2
[27] = tested on: Staphylococcus aureus; test: Downregulation of ortho-poxovirus protein expression in Staphylococcus aureus measured after 2 hrs by LC-MS/MS analysis; outline: as §1

With `CC1CC(C)CN(S(=O)(=O)c2ccc(C(=O)Nc3nnc(-c4ccc(C(F)(F)F)cc4)o3)cc2)C1` (configuration not stated) the Activity [1] was “Active”, the log2FC [2] was -2 and the log2FC [3] was -2.7. For the same compound, the Activity [4] was “Active”, the MIC [5] was 0.25 µg/mL (≈ 0.492 µM) and the Activity [6] was “Active”. For the same compound, the Activity [7] was “Active”, the log2FC [8] was -2 and the Activity [9] was “Active”. For the same compound, the log2FC [10] was 3.2, the log2FC [11] was 2 and the MIC [12] was 0.25 µg/mL (≈ 0.492 µM). The Activity [13] was “Active”, the Activity [14] was “Active” and the MIC [15] was 0.06 µg/mL (≈ 0.118 µM). For the same compound, the Activity [16] was “Active”, the log2FC [17] was -2 and the log2FC [18] was 2. For the same compound, the MIC [19] was 0.06 µg/mL (≈ 0.118 µM), the Activity [20] was “Active” and the MIC [21] was 0.25 µg/mL (≈ 0.492 µM). The log2FC [22] was -2, the MIC [23] was 0.25 µg/mL (≈ 0.492 µM) and the log2FC [24] was -2. The log2FC [25] was -3.7, the log2FC [26] was -5.1 and the Activity [27] was “Active”.
